pIC50: −log10 of the molar value.
Key:
[1] = Inhibition of rat kidney ALR1 using sodium D-glucuronate as substrate incubated for 1 min and measured up to 4 mins using H2O-dissolved compound by spectrophotometric analysis
In short: (§1)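 ALR1 purified from kidneys of male Wistar rats (8–9 weeks, 200–230 g); reduction of D-glucuronate monitored. Inhibitor dissolved in water. I (%) is inhibition at 100 μM inhibitor. Same enzyme batch throughout. Values are means of two measurements or mean ± SD of at least three.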

[2] = Antioxidant activity assessed as DPPH radical scavenging activity by measuring reduction in absorbance at 200 uM after 30 mins (reference value: 0.013 +/- 0.012); type: functional
In short: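 Stable DPPH radical, 50 μM in ethanol, incubated without (blank) or with test compound at 200 μM; absorbance decline at 518 nm read after the initial 30-min interval. Mean ± SD of at least three measurements.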

[3] = biological target: T1, Aldo-keto reductase family 1 member B1 (Rattus norvegicus, UniProt P07943); assay: Inhibition of rat lens ALR2 using D,L-glyceraldehyde as substrate incubated for 1 min and measured up to 4 mins using 1% DMSO-dissolved compound by spectrophotometric analysis
In short: (§2)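 ALR2 purified from lenses of male Wistar rats (8–9 weeks, 200–230 g); in vitro reduction of D,L-glyceraldehyde (5.0 mM) monitored. Solvent was water or 1% DMSO. Same enzyme batch throughout. IC50 is the mean of two measurements or mean ± SD of at least three.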

[4] = biological target: T1, Aldo-keto reductase family 1 member B1; assay: Inhibition of rat lens ALR2 using D,L-glyceraldehyde as substrate incubated for 1 min and measured up to 4 mins using H2O-dissolved compound by spectrophotometric analysis; in short: as §2
Rattus norvegicus [5] = species: Rattus norvegicus; assay: Inhibition of rat kidney ALR1 at 100 uM using sodium D-glucuronate as substrate incubated for 1 min and measured up to 4 mins using H2O-dissolved compound by spectrophotometric analysis relative to control; in short: as §1
Rattus norvegicus [6] = species: Rattus norvegicus; assay: Selectivity index, ratio of IC50 for rat kidney ALR1 using sodium D-glucuronate as substrate incubated for 1 min and measured up to 4 mins using H2O-dissolved compound to IC50 for rat lens ALR2 using D,L-glyceraldehyde as substrate incubated for 1 min and measured up to 4 mins using H2O-dissolved compound
In short: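 Selectivity factor computed as IC50(ALR1, rat kidney, D-glucuronate) divided by IC50(ALR2, rat lens, D,L-glyceraldehyde), both measured with compounds in water.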

[7] = biological target: Aldo-keto reductase family 1 member B1 (Homo sapiens, UniProt P15121); assay: Inhibition of human AKR1B1 expressed in Escherichia coli using D,L-glyceraldehyde as substrate incubated for 1 min and measured up to 4 mins using by spectrophotometric analysis
[8] = biological target: Aldo-keto reductase family 1 member B1 (Rattus norvegicus) (UniProt P07943); assay: Inhibition of ALR2 in rat lens assessed as reduction in sorbitol accumulation preincubated for 30 mins followed by D-glucose addition and measured after 3 hrs by resazurin based fluorescence analysis
In short: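 Isolated eye lenses from female Wistar rats (9–10 weeks, 210–250 g) incubated with 50 mM glucose, alongside glucose-free and glucose-only controls. Inhibitor at 1, 10, 50 and 100 μM; lens sorbitol measured. Mean ± SEM of at least five independent incubations.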

[9] = biological target: Aldo-keto reductase family 1 member B10 (Homo sapiens, UniProt O60218); assay: Inhibition of human AKR1B10 using D,L-glyceraldehyde as substrate incubated for 1 min and measured up to 4 mins using by spectrophotometric analysis
Aldo-keto reductase family 1 member B10, sequence (O60218 whole entry): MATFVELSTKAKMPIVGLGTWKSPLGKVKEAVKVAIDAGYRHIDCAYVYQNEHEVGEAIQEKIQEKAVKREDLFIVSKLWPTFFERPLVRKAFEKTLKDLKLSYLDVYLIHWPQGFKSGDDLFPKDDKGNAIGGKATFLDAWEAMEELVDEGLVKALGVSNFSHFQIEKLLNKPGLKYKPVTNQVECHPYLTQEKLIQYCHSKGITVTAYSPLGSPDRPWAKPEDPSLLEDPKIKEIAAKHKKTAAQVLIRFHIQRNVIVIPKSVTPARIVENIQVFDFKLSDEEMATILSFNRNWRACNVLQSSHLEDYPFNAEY
In short: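 Human recombinant AKR1B10 at 10 μg/mL protein with 5 mM DL-glyceraldehyde substrate and 0.12 mM NADPH cofactor. Run without DMSO. IC50 is mean ± SD of at least three measurements.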

[10] = biological target: T1, Aldo-keto reductase family 1 member B1; assay: Inhibition of rat lens ALR2 using methylglyoxal as substrate incubated for 1 min and measured up to 4 mins by spectrophotometric analysis
In short: (§3)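 Rat lens ALR2 with methylglyoxal (0.5 mM), 4-hydroxynonenal (0.5 mM) or GS-HNE (1.0 mM). IC50 is mean ± SD of at least three measurements.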

[11] = biological target: T1, Aldo-keto reductase family 1 member B1; assay: Inhibition of rat lens ALR2 using 4-hydroxynonenal as substrate incubated for 1 min and measured up to 4 mins by spectrophotometric analysis; in short: as §3
[12] = biological target: T1, Aldo-keto reductase family 1 member B1; assay: Inhibition of rat lens ALR2 using 4-hydroxynonenal glutathione as substrate incubated for 1 min and measured up to 4 mins by spectrophotometric analysis; in short: as §3
[13] = biological target: T2, Sorbitol dehydrogenase (Ovis aries) (UniProt P07846); assay: Inhibition of sheep liver sorbitol dehydrogenase at 100 uM using sorbitol as substrate measured for 4 mins in presence of NAD+ by spectrophotometric analysis relative to control
T2 sequence (whole entry): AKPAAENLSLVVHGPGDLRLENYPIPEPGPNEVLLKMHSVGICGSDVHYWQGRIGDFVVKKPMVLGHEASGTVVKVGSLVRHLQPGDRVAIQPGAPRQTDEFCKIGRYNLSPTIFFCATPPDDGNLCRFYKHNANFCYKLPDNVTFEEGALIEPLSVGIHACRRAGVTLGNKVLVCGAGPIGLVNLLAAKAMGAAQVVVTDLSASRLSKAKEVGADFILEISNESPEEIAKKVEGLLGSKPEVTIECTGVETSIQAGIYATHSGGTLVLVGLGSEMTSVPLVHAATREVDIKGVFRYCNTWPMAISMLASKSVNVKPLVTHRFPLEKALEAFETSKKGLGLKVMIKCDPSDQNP

Homo sapiens = species: Homo sapiens; assay: Selectivity index, ratio of IC50 for human AKR1B10 to IC50 for human AKR1B1 expressed in Escherichia coli
In short: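 Ratio of IC50s against recombinant human AKR1B10 and AKR1B1, each measured without DMSO as inhibition of DL-glyceraldehyde reduction. AKR1B10 used 5 mM substrate, 0.12 mM nicotinamide adenine dinucleotide phosphate cofactor and 10 μg/mL protein. AKR1B1 used the rat-lens ALR2 assay conditions at 5 μg/mL protein. IC50s are mean ± SD of at least three measurements.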

Structure (SMILES) | pIC50 [1] | pIC50 [3] | pIC50 [4] | inhibition (Rattus norvegicus [5]) | Ratio IC50 (Rattus norvegicus [6]) | pIC50 [7] | inhibition [8] | pIC50 [9] | pIC50 [10] | pIC50 [11] | pIC50 [12] | inhibition [13] | Ratio IC50 (Homo sapiens) | Reduction in absorbance at 518 nm (DPPH) [2]
O=C(O)Cn1c2ccccc2c2nnc(S)nc21 | 4.46 |  |  |  |  |  |  |  |  |  |  |  |  | 0.219
O=C(O)Cn1c2ccccc2c2n[nH]c(=O)nc21 | < 4.00 | 7.29 | 7.38 | 24% | > 2380 | 7.18 | Dose-dependent effect | 4.25 | 7.40 | 6.67 | 6.53 | 0.9% | > 850 | 0.057
COc1ccc2[nH]cc(CCNC(C)=O)c2c1 |  |  |  |  |  |  |  |  |  |  |  |  |  | 0.022

Second part, led by results:

pIC50 [1] | pIC50 [3] | pIC50 [4] | inhibition (Rattus norvegicus [5]) | Ratio IC50 (Rattus norvegicus [6]) | pIC50 [7] | inhibition [8] | pIC50 [9] | pIC50 [10] | pIC50 [11] | pIC50 [12] | inhibition [13] | Ratio IC50 (Homo sapiens) | Structure (SMILES) | Reduction in absorbance at 518 nm (DPPH) [2]
4.69 | 6.63 | 6.92 |  | 168 |  |  |  |  |  |  |  |  | O=C(O)Cn1nc2c3ccccc3n(CC(=O)O)c2nc1=O | 
< 4.00 | 6.93 | 7.07 | 13.4% | > 1180 |  |  |  |  |  |  |  |  | COCn1nc2c3ccccc3n(CC(=O)O)c2nc1=O | 0.042
< 4.00 | 6.10 | 6.36 | 37.8% | > 230 |  |  |  |  |  |  |  |  | O=C(O)Cn1c2ccccc2c2nn(Cc3ccccc3)c(=O)nc21 | 
